Among all 360,000 compounds or so, about 820 (0.23%) were called active. The entries come from a sample that favours actives as a whole. A number with no mark means an inactive call.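 Rule for the calls: active = compounds that cut the enzyme signal by at least half of the control window in the single-dose screen; inactive = the rest.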
What follows are compounds tested against Low molecular weight phosphotyrosine protein phosphatase (Homo sapiens) (UniProt P24666) (assay: inhibition of human LMPTP-A enzyme – biochemical, fluorescence intensity, uHTS, primary screen (AID 651560;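 note: plate controls were DMSO wells with enzyme plus substrate for no effect and substrate without enzyme for full effect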)). Settings: recombinant LMPTP-A, OMFP fluorogenic substrate, at 20 µM, hits give high values.
Chain of Low molecular weight phosphotyrosine protein phosphatase (Homo sapiens) (P24666 whole entry, looked up): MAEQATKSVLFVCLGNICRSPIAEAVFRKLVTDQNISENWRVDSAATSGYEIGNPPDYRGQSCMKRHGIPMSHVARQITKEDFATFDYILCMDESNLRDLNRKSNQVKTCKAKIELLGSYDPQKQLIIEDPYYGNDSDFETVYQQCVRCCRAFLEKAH
How it was run: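 Test system: LMPTP-A phosphatase enzyme; input: 0.625 nM LMPTP-A final; reagent: OMFP substrate, 400 µM final; compound dosing: 20 µM single dose, 3% DMSO; incubation: 50 min dark incubation at room temperature; measured by: endpoint fluorescence intensity from OMFP dephosphorylation; measure: % inhibition relative to no-enzyme and uninhibited control wells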
Work on `O=C(COc1ccc([N+](=O)[O-])cc1)Nc1cccc(C(=O)Nc2ccccc2C(=O)O)c1` yielded an inhibition of 0.459%. For `O=c1cc(N2CCCCC2)c(-c2ccccc2)nn1Cc1cccc(F)c1`, the inhibition was -0.671%. `O=C(Nc1cc(S(=O)(=O)N2CCOCC2)ccc1N1CCOCC1)c1c(F)cccc1Cl` gave an inhibition of -0.613%. With `Cn1c(C(=O)OC(C(=O)NC2CCCCC2)c2ccccn2)cc2sccc21` (stereo unspecified) the inhibition was 0.323%. With `COc1ccc(NC(=O)c2cc(=O)[nH]c3ccccc23)cc1S(=O)(=O)N1CCOCC1` the inhibition was -0.651%. `O=C(CO/N=C/c1ccccc1OC(F)F)NC1CCCC1` gave an inhibition of -0.427%. `COc1ccc(CC(NC(C)=O)C(=O)NC2CCN(C(=O)c3ccc(Cl)cc3)CC2)cc1` (stereo unspecified) showed an inhibition of 0.435%. `CN(C)c1cccc(C(=O)N2CCC(n3nccc3NC(=O)C3CCOC3)CC2)c1` (stereo unspecified) showed an inhibition of -1.94%. For `COc1cc(N2C(=O)c3ccccc3C2=O)c(Cl)cc1C(=O)OCC(=O)N1CCOCC1`, the inhibition was 0.755%. In the case of `O=C(Nc1cc2c3c(c1)C1CCCC1CN3CC1CCCC21)c1ccc([N+](=O)[O-])cc1` (stereo unspecified), the inhibition is reported as 2.81%. For `O=C(c1cc(-c2ccco2)nc2ccccc12)N(Cc1nnc(-c2ccc(Cl)cc2)o1)C1CC1`, the inhibition was 3%. For `NNC(=O)c1cccc(COCC(F)(F)C(F)F)c1`, the inhibition was -2.64%. `Nc1nc(C23CC4CC(CC(C4)C2)C3)cs1` was tested, and the inhibition was -0.25%. With `c1ccc(-c2cc(N3CCCCC3)c3ccccc3n2)cc1` the inhibition was 67.2% (active). Work on `Cc1csc(NC(=O)CSc2nnc(-c3cccnc3)o2)n1` yielded an inhibition of -0.391%. For `CCn1ccnc1CNC(=O)CC1C(=O)NCCN1Cc1ccc(F)cc1Cl` (stereo unspecified), the inhibition was 1.38%. Work on `COCCNc1nc(-c2ccccc2)nc2c1oc1ccccc12` yielded an inhibition of 2%. `Nc1ccc(Cl)c(S(=O)(=O)Nc2ccccc2Cl)c1` was tested, and the inhibition was -0.587%. `O=C(NCc1cccnc1)c1cc(C2CCCN(C(=O)CCCc3ccccc3)C2)on1` (stereo unspecified) gave an inhibition of -0.488%. Work on `C[C@H]1CN([C@@H](C)CO)S(=O)(=O)c2ccc(-c3cccc(F)c3)cc2O[C@@H]1CN(C)C` yielded an inhibition of -1.08%. `O=c1c(Cl)c(NCc2ccc(F)cc2Cl)cnn1C12CC3CC(CC(C3)C1)C2` showed an inhibition of 1.08%. Compound `Cn1c(=O)[nH]c(=O)c2c1nc(NCCCn1ccnc1)n2Cc1cccc(Br)c1` has an inhibition of -1.82%. With `COc1cnc(SCc2ccc(Cl)c(Cl)c2)nc1Cl` the inhibition was 3.06%. `CCC(C)c1ccccc1NC(=O)CN(C)CC(=O)Nc1ccccc1SC` (stereo unspecified) gave an inhibition of -7.1%. Work on `O=C1COc2c1ccc(O)c2O` yielded an inhibition of 2.2%. With `COc1ccc(NC(=O)Nc2ccc3c(c2)C(=O)N([C@H](C)CO)C[C@H](C)[C@@H](CN(C)C(=O)Nc2ccc4c(c2)OCO4)O3)cc1` the inhibition was 0.628%. Compound `CC1CCCC(C)N1C(=O)COC(=O)c1ccccc1C(=O)c1ccccc1` (stereo unspecified) has an inhibition of -1.53%. In the case of `O=c1cc(CO)oc(C(Nc2cccc([N+](=O)[O-])c2)c2ccccn2)c1O` (stereo unspecified), the inhibition is reported as -1.69%. With `O=C(O)COCC(=O)NCc1csc2ccc(Cl)cc12` the inhibition was -1.97%. `CC1(C)C2CC=C(/C=N/NC(=O)c3ccc(Cl)cc3)C1C2` (stereo unspecified) gave an inhibition of -2.83%. For `O=C(CCN1C(=O)c2ccncc2C1=O)Nc1ccc2c(c1)OCCO2`, the inhibition was 0.479%. `NS(=O)(=O)c1ccc(CCNC(=O)COC(=O)COc2cccc(C(F)(F)F)c2)cc1` showed an inhibition of -0.314%. For `CCCOc1ccc(C2C(C(=O)c3ccc(C)o3)=C(O)C(=O)N2CCCn2ccnc2)cc1` (stereo unspecified), the inhibition was 20.9%. `Cn1c(=O)cc(OCC(=O)N2CCN(c3ccccc3F)CC2)c2ccccc21` showed an inhibition of -0.233%. `C[C@H](NC(=O)NCCc1ccccc1)C(=O)O` showed an inhibition of 0.573%. `O=C(COC(=O)C1CCCCC1)Nc1ccc([N+](=O)[O-])cc1` gave an inhibition of 0.534%. For `COc1ccc(C#Cc2c(-c3ccc(OC)cc3)oc3ccc(-c4ccc5c(c4)OCO5)cc23)cc1`, the inhibition was 0.696%. `CCOCCCNc1nc(-c2ccccc2)nc2ccccc12` was tested, and the inhibition was 57.8% (active). For `COc1ccc2c(C)c(CCC(=O)NC3CC3)c(=O)oc2c1C`, the inhibition was -1.16%. Compound `CCCc1nc(-c2cc3cc(C)ccc3[nH]c2=O)no1` has an inhibition of -2.23%. In the case of `NS(=O)(=O)c1ccc(NC(=S)NNC(=O)c2cccs2)cc1`, the inhibition is reported as -0.673%. For `Cc1cc(F)ccc1NC(=O)C(C)n1c2ccccc2c2nc(=O)cc(C)n21` (stereo unspecified), the inhibition was -1.13%. Compound `Cc1ccc(O/C=C2\OC(=O)c3ccccc32)cc1` has an inhibition of -1.45%. `C=CCn1c(=O)c(C(=O)NCc2ccc3c(c2)OCO3)c(O)c2ccccc21` was tested, and the inhibition was 2.01%. Compound `CCSc1nc2c(c(=O)[nH]1)C(c1cccnc1)C(C(=O)OC(C)C)=C(C)N2` (stereo unspecified) has an inhibition of -1.3%. `CCS(=O)(=O)N1Cc2ccccc2CC1C(=O)Nc1ccc(OC)cc1OC` (stereo unspecified) showed an inhibition of -0.419%. `Nc1ccc2nc3c(=O)[nH]c(=S)[nH]c3nc2c1` was tested, and the inhibition was 85% (active). `CCOc1ccccc1NC(=O)C1CCCN(C(=O)Nc2ccccc2)C1` (stereo unspecified) gave an inhibition of -1.09%. `CN1CCN(Cc2c(C(=O)N3CCc4ccccc4C3)nc3ccc(Cl)cn23)CC1` was tested, and the inhibition was -1.43%. With `Cn1ccc(=Nc2ccc(NC(=O)c3ccc(N=c4ccn(C)c5ccc([N+](=O)[O-])cc45)cc3)cc2)cc1` the inhibition was 78% (active). `O=C(COc1ccc(Cl)cc1Cl)NCCCNC(=O)c1cnccn1` gave an inhibition of -0.724%. In the case of `CC1C(=O)N(Cc2cn(CC3CCCCC3)nn2)CCS(=O)(=O)N1Cc1ccc(-c2cccc(N(C)C)c2)cc1` (stereo unspecified), the inhibition is reported as 2.27%. For `COc1cccc(C(O)c2nc(-c3ccc(C)c(C)c3)cs2)c1` (stereo unspecified), the inhibition was 3.13%. `O=c1ccc2c(-c3ccccc3S(=O)(=O)O)c3ccc(O)c(O)c3oc-2c1O` was tested, and the inhibition was 58.1% (active). `CCSc1nc(=S)n(CC)c(C)c1C(C)=O` gave an inhibition of -0.754%. With `CC(=O)Nc1ccc(CNc2nc(NCCN(C)C)nc3cc(-c4ccccc4)sc23)cc1` the inhibition was 1.9%. For `COc1ccccc1C(CNC(=O)c1cccc(NS(=O)(=O)c2ccc(Br)cc2)c1)N(C)C` (stereo unspecified), the inhibition was -1.5%. With `Cc1cccc(OCC(O)CN2CCN(CCN3C(=O)c4cccc5cccc(c45)C3=O)CC2)c1C` (stereo unspecified) the inhibition was 8.73%. Work on `CCC1CCCCN1C(=O)CSc1nc(C)cc(C)n1` (stereo unspecified) yielded an inhibition of -0.356%. `COC(=O)c1sc(C(F)(F)F)c(-c2ccccc2)c1S(=O)(=O)N(C)C` showed an inhibition of -0.149%. Work on `CCN([C@H](CO)C(C)C)S(=O)(=O)c1ccccc1Br` yielded an inhibition of -1.46%. For `O=C(CSc1ccc(-c2ccccn2)nn1)Nc1ccccc1`, the inhibition was 0.337%. `Cc1cc(-c2nc(C)c(-c3nnc(SCC(=O)Nc4ccccc4)n3C)s2)no1` showed an inhibition of -0.511%. Work on `CCc1ccc(CCC(=O)Nc2ccc(S(N)(=O)=O)cc2)o1` yielded an inhibition of -1.91%. Work on `COC(=O)c1ccc(C23CC4(C2)[C@H](CN(Cc2cccnc2)[C@@H]4c2ccccc2)C3c2ccc(Cl)nc2)cc1` (stereo partly specified) yielded an inhibition of 8.71%. For `Cc1nc(CC(=O)NNS(=O)(=O)c2ccc(F)c(Cl)c2)cs1`, the inhibition was -1.65%. For `Cc1ccc(S(=O)(=O)N[C@@H](Cc2ccccc2)C(=O)N2CCC(C(=O)N[C@H](C(=O)O)C(C)O)CC2)cc1` (stereo partly specified), the inhibition was -1.25%. In the case of `COc1ccc(Br)cc1/C=N/Nc1ccc(S(=O)(=O)Nc2ccccc2C(=O)O)cc1[N+](=O)[O-]`, the inhibition is reported as 71.1% (active). `CCCn1c(N)c(N(CCOC)C(=O)C2CCCC2)c(=O)[nH]c1=O` was tested, and the inhibition was -0.34%. `CCOCCCNC(=O)C(NC(=O)Cc1c[nH]c2ccccc12)c1ccc(OC)cc1` (stereo unspecified) was tested, and the inhibition was -1.16%. `CN(C(=O)COC(=O)c1cc(-c2ccco2)nc2ccccc12)C1CCS(=O)(=O)C1` (stereo unspecified) was tested, and the inhibition was 66.6% (active). In the case of `CCOC1=C2CN(S(=O)(=O)c3ccc(C)cc3)[C@H](c3cccs3)C[C@H]2[C@H]2C(=O)N(c3ccccc3)C(=O)[C@H]2C1`, the inhibition is reported as 0.231%. In the case of `O=C(O)c1ccccc1OCc1ccccc1Cl`, the inhibition is reported as -0.307%. `COc1ccccc1OCCNC(=O)C(CCSC)NC(=O)COc1ccccc1` (stereo unspecified) gave an inhibition of -1.42%. For `Cc1cc(N2C(=O)C(O)=C(C(=O)c3ccc(C)o3)C2c2ccc(OCc3ccccc3)cc2)no1` (stereo unspecified), the inhibition was 52.5% (active). Compound `CCOC(=O)C1(CC2CCCCO2)CCN(Cc2nc(-c3cccs3)oc2C)CC1` (stereo unspecified) has an inhibition of 0.186%. With `CC(OC(=O)c1c(F)cccc1F)C(=O)NCCC1=CCCCC1` (stereo unspecified) the inhibition was 0.59%. Compound `O=C(CCc1nc2sc3c(c2c(=O)[nH]1)CCCC3)NCC(=O)Nc1ccccc1Br` has an inhibition of 9.36%. With `CSCCC(NC(=O)c1ccco1)C(=O)NCCc1ccc(F)cc1` (stereo unspecified) the inhibition was -1.2%. `O=C1NC(O)CCN1C1CC(O)C(CO)O1` (stereo unspecified) showed an inhibition of -0.47%. In the case of `CCOc1ccc(-c2nc(N)ncc2-c2ccccc2OC)c(O)c1`, the inhibition is reported as 53.5% (active). `N#Cc1ccc(OCC(=O)NC(=O)NC2CCS(=O)(=O)C2)cc1` (stereo unspecified) was tested, and the inhibition was -1.41%. `COc1cccc(N(C(=O)c2ccn[nH]2)C2(C(=O)Nc3c(C)cccc3C)CCCCC2)c1` gave an inhibition of -0.749%. `FC(F)(F)c1cccc(-c2nc(COc3ccc(Cl)cc3Cl)no2)c1` was tested, and the inhibition was 2.97%. In the case of `CCN1/C(=C\c2ccc3ccccc3[n+]2CC)Sc2cc(C)ccc21`, the inhibition is reported as 63.9% (active). `CCN1CCN(c2ccc(S(=O)(=O)N3CCCCC3)cc2NC(=O)Cc2c(Cl)cccc2Cl)CC1` gave an inhibition of 1.2%.
